Source: ChEMBL document CHEMBL6083194, “Discovery and evaluation of 3-(2-isocyanobenzyl)-1H-indole derivatives as potential quorum sensing inhibitors for the control of Pseudomonas aeruginosa infections in vitro” (RSC Med Chem, 2024)
Values after ≈ are worked out from the molar mass of the structure shown. Active and inactive are the calls of the source. The calls are words filed in the database; no cut-off is given here.

Legend:
[1] = Inhibition of quorum sensing system in Pseudomonas aeruginosa PAO1
Summary of the method: (§1)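 Plate screen. CV026 grown overnight in LB with 50 μg ml−1 kanamycin; 15 μl seeded into 15 ml LB agar (1.0% agarose) containing 20 μM C4-HSL. PAO1 plates run in parallel. Test colonies inoculated by toothpick, incubated overnight at 37 °C. Ring of colourless viable cells around the colony scored as inhibition.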

[2] = Inhibition of quorum sensing system in Chromobacterium violaceum CV026; summary of the method: as §1
[3] = system: Pseudomonas aeruginosa; assay: Inhibition of biofilm formation in Pseudomonas aeruginosa PAO1 incubated for 24 hrs crystal violet staining based SEM assay; type: functional, organism-based
[4] = system: Pseudomonas aeruginosa; assay: Inhibition of biofilm formation in Pseudomonas aeruginosa PAO1 at 1/2 times MIC incubated for 24 hrs crystal violet staining based SEM assay; type: functional
[5] = system: Pseudomonas aeruginosa; assay: Inhibition of pyocyanin production in Pseudomonas aeruginosa PAO1 at 1/2 time MIC incubated for 18 hrs; type: functional
Summary of the method: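 Overnight PAO1 in LB diluted to OD600 = 0.05, subcultured 5–7 h to mid-log, rediluted to OD600 = 0.05. 5 mL with compound grown 18 h at 37 °C, 200 rpm. Supernatant extracted with 3 mL chloroform, back-extracted into 0.2 M HCl, absorbance at 520 nm.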

[6] = system: Pseudomonas aeruginosa; assay: Inhibition of rhamnolipid production in Pseudomonas aeruginosa PAO1 at 1/2 to 1/4 times MIC by orcinol method; type: functional, organism-based
Summary of the method: (§2)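 Overnight PAO1 diluted 1:100 into LB with compound, 37 °C, 180 rpm; DMSO control. Supernatant (100 μL) mixed with 900 μL 0.19% orcinol in 53% H2SO4, heated 30 min at 80 °C, cooled, read at 421 nm.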

[7] = system: Pseudomonas aeruginosa; assay: Inhibition of rhamnolipid production in Pseudomonas aeruginosa PAO1 at 1/2 times MIC by orcinol method; type: functional; summary of the method: as §2
[8] = system: Pseudomonas aeruginosa; assay: Inhibition of rhamnolipid production in Pseudomonas aeruginosa PAO1 at 1/4 times MIC by orcinol method; type: functional; summary of the method: as §2
[9] = system: Pseudomonas aeruginosa; assay: Antibacterial activity against Pseudomonas aeruginosa PAO1 by serial dilution method; type: functional
Summary of the method: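 PAO1 in LB, 37 °C. MIC by CLSI 2-fold serial dilution in Mueller–Hinton broth, inoculum 1–5 × 10^5 CFU mL−1, DMSO stocks. Growth curves: overnight culture diluted to OD600 = 0.05, subcultured to mid-log, rediluted to OD600 = 0.05, 3 mL with compound; OD620 read at 1, 3, 5, 7, 9, 11 and 24 h at 37 °C; DMSO negative control.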

[10] = system: Pseudomonas aeruginosa; assay: Inhibition of biofilm formation in Pseudomonas aeruginosa PAO1 at 25 ug/ml incubated for 24 hrs crystal violet staining based assay; type: functional
Summary of the method: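 PAO1 grown statically for 24 h in LB ± compound in 24-well plates. Planktonic cells removed; attached cells stained with 0.05% crystal violet, rinsed, dissolved in 95% ethanol, read at OD570. DMSO negative, resveratrol positive control; SD from three independent experiments.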

[11] = system: Pseudomonas aeruginosa; assay: Induction of biofilm eradication in Pseudomonas aeruginosa PAO1 at 25 ug/ml by crystal violet staining based assay; type: functional; details: dose 25 µg/ml
Summary of the method: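 PAO1 biofilms grown overnight at 37 °C in LB in 24-well plates, washed with PBS, then fresh LB with compound added and grown overnight again. Washed, methanol-fixed, crystal violet stained, ethanol solubilised, read at OD570. DMSO negative, resveratrol positive control.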

[12] = system: Pseudomonas aeruginosa; assay: Anti-virulence effect in Pseudomonas aeruginosa PAO1 assessed as decrease in protease level at 25 ug/ml; type: functional; design: scale not given: the % may be the effect or the level left; details: dose 25 µg/ml
Summary of the method: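 Overnight PAO1 culture diluted 1:100 into LB with compound (6.25–25 μg mL−1), grown at 37 °C and 180 rpm; DMSO and RSV (25 μg mL−1) as controls. Culture supernatant mixed with 2% azocasein in 1 M Tris–HCl pH 8.0 for 15 min at 37 °C. Reaction stopped with 10% TCA, centrifuged, NaOH added, read at OD440.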

[13] = system: Pseudomonas aeruginosa; assay: Anti-virulence effect in Pseudomonas aeruginosa PAO1 assessed as inhibition of pyocyanin production at 25 ug/ml; type: functional; design: scale not given: the % may be the effect or the level left; details: dose 25 µg/ml
Summary of the method: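 Overnight PAO1 culture in LB at 37 °C, diluted to OD600 0.05 and subcultured 5–7 h to mid-log phase, then re-diluted to OD600 0.05. Grown 18 h at 37 °C and 200 rpm with compound (6.25, 12.5, 25 μg mL−1) or DMSO. Supernatant extracted into chloroform, back-extracted into 0.2 M HCl, read at 520 nm.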

[14] = system: Pseudomonas aeruginosa; assay: Anti-virulence effect in Pseudomonas aeruginosa PAO1 assessed as inhibition of rhamnolipid production at 25 ug/ml; type: functional; design: scale not given: the % may be the effect or the level left; details: dose 25 µg/ml
Summary of the method: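 PAO1 culture supernatant from growth with compound (6.25–25 μg mL−1) at 37 °C and 180 rpm, or with DMSO or RSV (25 μg mL−1) as controls. Orcinol assay: 100 μL sample plus 0.19% orcinol in 53% H2SO4, heated 30 min at 80 °C, cooled, read at 421 nm. At least three experiments in triplicate.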

[15] = system: Pseudomonas aeruginosa; assay: Anti-virulence effect in Pseudomonas aeruginosa PAO1 assessed as inhibition of EPS production at 25 ug/ml; type: functional; design: scale not given: the % may be the effect or the level left; details: dose 25 µg/ml
Summary of the method: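 PAO1 grown with compound (6.25–25 μg mL−1) in 24-well plates for 24 h at 37 °C and 180 rpm; DMSO and RSV (25 μg mL−1) as controls. Biofilms washed with water, then treated with 0.9% NaCl, 5% phenol and 0.2% hydrazine sulfate. Held 1 h in the dark, read at OD490. Three independent experiments.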

Row | inhibition [1] | inhibition [2] | MIC [9] [µg/mL] | Compound | inhibition [3] | inhibition (INH) [4] [%] | inhibition [5] | inhibition [6] | inhibition (INH) [7] [%] | inhibition (INH) [8] [%] | inhibition (INH) [5] [%] | inhibition at 25 µg/mL [10] [%] | Activity [11] [%] | Activity [12] [%] | Activity [13] [%] | Activity [14] [%] | Activity [15] [%]
1 | Active; Strong Inhibition Observed | Active; Showed Higher Activity | 6 (≈ 22.9 µM) | COc1ccc2[nH]cc(Cc3ccccc3C#N)c2c1 | Dose-dependent-effect | 7 | Active; Showed Higher Activity Than Positive Control Rsv | Active | 44 | 30 | – | – | – | – | – | – | –
2 | – | – | – | Oc1ccc(/C=C/c2cc(O)cc(O)c2)cc1 [RESVERATROL] | Dose-dependent-effect | – | – | – | – | – | 38 | 55 | 47 | 26 | 26 | 12 | 22
